{"source": "paper PMC12238435", "about": "(EJNMMI Radiopharmacy and Chemistry, 2025)", "key": {"[1]": {"assay": "Ex vivo biodistribution in mice with glioblastoma", "parameters": "species or system mouse", "conditions": "no blocking, 60 min postinjection, gamma counting, mean, n=7 ([18F]FNA-N-CooP), n=4 ([18F]FNA)"}, "[2]": {"assay": "In vivo stability analysis", "parameters": "species or system mouse", "conditions": "mice with BT12 glioblastoma, i.v.", "procedure,_shortened": "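After 60-min dynamic PET following tail-vein i.v. injection of the 18F-labelled peptide tracer, heparinized blood was centrifuged (2,100 × g, 5 min). Plasma was deproteinized with an equal volume of acetonitrile (14,000 × g, 3 min, RT), and fractions were gamma-counted. Protein-free plasma and acetonitrile-extracted brain homogenate were run on radio-HPLC (C18, 0.1% TFA water/acetonitrile, 12–80% B gradient). Peaks were assigned by reference retention times and co-injection.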"}, "[3]": {"tested_on": "intracranial BT12 glioblastoma xenografts", "assay": "PET imaging of mice with intracranial BT12 glioblastoma xenografts", "type": "in vivo, mouse", "conditions": "for SUV in healthy brain: i.v.", "procedure,_shortened": "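Mice were imaged 21 days after intracranial BT12 inoculation, under 1–2% isoflurane on a heating pad. Non-contrast HRCT came first, then the tracer (4.70 ± 0.44 MBq, 0.10 ± 0.06 µg) i.v. via tail-vein cannula and 60-min dynamic list-mode PET. For blocking, the MCT1 inhibitor (1.1 mg/kg) was given i.v. 15 min before tracer. SUV was corrected for injected dose, body weight and tail/cannula residue; TBR was also derived. Data are mean ± SD, unpaired t-test.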"}, "[4]": {"conditions": "ref Dillemuth et al. [2025]; cited from earlier work"}, "[5]": {"tested_on": "monocarboxylate transporter 1 (MCT1)", "conditions": "AZD3965 1.1 mg/kg; same mouse model; ref Dillemuth et al. [2025]; cited from earlier work"}, "[6]": {"conditions": "PET, glioblastoma mice, no blocking, mean ± SD, n = 4"}, "[7]": {"conditions": "PET, no blocking, single mouse (one of two)"}}, "note": "Where two headings read alike, the source gives them in different places."}
{"molecule": "FNA-CGLSGLGVA-NH2 [[^18F]FNA-N-CooP]", "values": [{"measurement": "%ID/g Kidney", "setting": "[1]", "value": "8.88 ± 6.16", "unit": "%ID/g"}, {"measurement": "%ID/g Urine", "setting": "[1]", "value": "772.29 ± 373.58", "unit": "%ID/g"}, {"measurement": "in vivo stability", "setting": "[2]", "value": "not stable in vivo"}, {"measurement": "SUV in tumor, blocking with AZD3965", "setting": "[3]; AZD3965 1.1 mg/kg i.v. 15 min before tracer, single mouse (one of two)", "value": 0.17}, {"measurement": "SUV in healthy brain", "setting": "[3]; [6]", "value": "0.11 ± 0.02"}]}
{"molecule": "O=C(O)c1ccc([18F])nc1", "note": "[[^18F]FNA, 6-[^18F]fluoronicotinic acid, reference compound]", "values": [{"measurement": "in vivo stability", "setting": "[4]", "value": "stable in vivo"}, {"measurement": "tumor-to-brain ratio (TBR)", "setting": "[3]; [6]", "value": "1.51 ± 0.08"}, {"measurement": "SUV in healthy brain", "setting": "[3]; [6]", "value": "0.59 ± 0.05"}]}
{"molecule": "Cc1[nH]nc(C(F)(F)F)c1Cc1sc2c(c1C(=O)N1C[C@](C)(O)CO1)c(=O)n(C)c(=O)n2C(C)C", "note": "[AZD3965]", "values": [{"measurement": "reduction of glioblastoma uptake of [^18F]FNA", "setting": "[5]", "value": 76, "unit": "%"}]}
{"molecule": "FB-CGLSGLGVA-NH2 [[^18F]FB-N-CooP]", "values": [{"measurement": "TBR", "setting": "[3]; [7]", "value": 1.28}, {"measurement": "tumor SUV", "setting": "[3]; [7]", "value": 0.16}]}
